Experimental data as given in ChEMBL document CHEMBL1142073, “Synergistic activity of R207910 combined with pyrazinamide against murine tuberculosis” (2007).
The source made the active and inactive calls. No cut-off for these calls is given here.

How the values were obtained:
[1] = system: Mycobacterium tuberculosis; test: Reduction of bacterial counts in Mycobacterium tuberculosis H37Rv infected Swiss mouse lung at 25 mg/kg, po for 5 days/week after 1 month; format: functional
In short: (§1)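 Female 4-week-old Swiss mice were infected in the tail vein with about 2 10 6 CFU of H37Rv, grown in Dubos broth for 7 days at 37 C. Gavage started 2 weeks post-infection, 5 days/week, with rifampin given 1 h before other drugs. Lung homogenates were plated for CFU; some groups had both lungs cultured undiluted. Mann-Whitney U test.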

[2] = system: Mycobacterium tuberculosis; test: Reduction of bacterial counts in Mycobacterium tuberculosis H37Rv infected Swiss mouse lung at 25 mg/kg, po for 5 days/week after 2 months; format: functional; in short: as §1
[3] = system: Mycobacterium tuberculosis; test: Reduction of lung lesions in Mycobacterium tuberculosis H37Rv infected Swiss mouse at 25 mg/kg, po for 5 days/week after 1 month; format: functional, organism-based; parameters: dose 25 mg/kg
[4] = system: Mycobacterium tuberculosis; test: Reduction of lung lesions in Mycobacterium tuberculosis H37Rv infected Swiss mouse at 25 mg/kg, po for 5 days/week after 2 months; format: functional, organism-based; parameters: dose 25 mg/kg
[5] = system: Mycobacterium tuberculosis; test: Reduction of bacterial counts in Mycobacterium tuberculosis H37Rv infected Swiss mouse lung at 100 mg/kg, po for 5 days/week after 1 month; format: functional; in short: as §1
[6] = system: Mycobacterium tuberculosis; test: Reduction of bacterial counts in Mycobacterium tuberculosis H37Rv infected Swiss mouse lung at 100 mg/kg, po for 5 days/week after 2 months; format: functional; in short: as §1
[7] = system: Mycobacterium tuberculosis; test: Reduction of lung lesions in Mycobacterium tuberculosis H37Rv infected Swiss mouse at 100 mg/kg, po for 5 days/week after 2 months; format: functional, organism-based; parameters: dose 100 mg/kg
[8] = system: Mycobacterium tuberculosis; test: Reduction of bacterial counts in Mycobacterium tuberculosis H37Rv infected Swiss mouse lung at 150 mg/kg, po for 5 days/week after 1 month; format: functional; in short: as §1
[9] = system: Mycobacterium tuberculosis; test: Reduction of bacterial counts in Mycobacterium tuberculosis H37Rv infected Swiss mouse lung at 150 mg/kg, po for 5 days/week after 2 months; format: functional; in short: as §1
[10] = system: Mycobacterium tuberculosis; test: Reduction of lung lesions in Mycobacterium tuberculosis H37Rv infected Swiss mouse at 150 mg/kg, po for 5 days/week after 2 months; format: functional, organism-based; parameters: dose 150 mg/kg
[11] = system: Mycobacterium tuberculosis; test: Reduction of bacterial counts in Mycobacterium tuberculosis H37Rv infected Swiss mouse lung at 10 mg/kg, po for 5 days/week after 1 month; format: functional; in short: as §1
[12] = system: Mycobacterium tuberculosis; test: Reduction of bacterial counts in Mycobacterium tuberculosis H37Rv infected Swiss mouse lung at 10 mg/kg, po for 5 days/week after 2 months; format: functional; in short: as §1
[13] = system: Mycobacterium tuberculosis; test: Reduction of lung lesions in Mycobacterium tuberculosis H37Rv infected Swiss mouse at 10 mg/kg, po for 5 days/week after 2 months; format: functional, organism-based; parameters: dose 10 mg/kg

**Q.** What does the source list for COc1nc2ccc(Br)cc2cc1[C@@H](c1ccccc1)[C@@](O)(CCN(C)C)c1cccc2ccccc12 [BEDAQUILINE]?
**A.** Log10 cfu [1]: 4.1; Log10 cfu [2]: 2.3; Activity [3]: Active; Activity [4]: Active

**Q.** Which results are given for NNC(=O)c1ccncc1 [ISONIAZID]?
**A.** Log10 cfu [1]: 4.9; Log10 cfu [2]: 4.7; Activity [4]: Active

**Q.** What does the source list for COc1c(N2C[C@@H]3CCCN[C@@H]3C2)c(F)cc2c(=O)c(C(=O)O)cn(C3CC3)c12 [MOXIFLOXACIN]?
**A.** Log10 cfu [5]: 5.5; Log10 cfu [6]: 4.3; Activity [7]: Active

**Q.** For NC(=O)c1cnccn1 [PYRAZINAMIDE], which Log10 cfu [8] is on record?
**A.** 6.2

**Q.** And the Log10 cfu [9]?
**A.** 6.4

**Q.** What about the Activity [10] of the same molecule?
**A.** inactive

**Q.** With CO[C@H]1/C=C/O[C@@]2(C)Oc3c(C)c(O)c4c(O)c(c(/C=N/N5CCN(C)CC5)c(O)c4c3C2=O)NC(=O)/C(C)=C\C=C\[C@H](C)[C@H](O)[C@@H](C)[C@@H](O)[C@@H](C)[C@H](OC(C)=O)[C@@H]1C [RIFAMPIN] as the molecule, how does the Log10 cfu [11] read?
**A.** 6

**Q.** What about the Log10 cfu [12] of the same molecule?
**A.** 4.1

**Q.** And the Activity [13]?
**A.** Active
